Converted amounts (≈) assume the structure as drawn.
How the values were obtained:
Format in all cases: functional
[1] = tested on: Stenotrophomonas maltophilia; assay: Antibacterial activity against Stenotrophomonas maltophilia by broth dilution method
[2] = tested on: Achromobacter xylosoxidans; assay: Antibacterial activity against Alcaligenes xylosoxidans by broth dilution method
Pseudomonas aeruginosa [3] = assay: Antibacterial activity against Pseudomonas aeruginosa PA5043 assessed as inhibition of biofilm formation by microtiter plate reader assay
How it was run: (§1)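 Biofilms of cystic fibrosis P. aeruginosa isolates were grown and tested by a previously described method. The endpoint was the biofilm inhibitory concentration, the drug level that prevents biofilm cell growth, compared against planktonic broth-microdilution MICs.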

Pseudomonas aeruginosa [4] = assay: Antibacterial activity against Pseudomonas aeruginosa PA5063 assessed as inhibition of biofilm formation by microtiter plate reader assay; how it was run: as §1
Pseudomonas aeruginosa [5] = assay: Antibacterial activity against Pseudomonas aeruginosa PA5043 by broth dilution method
How it was run: (§2)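 Broth microdilution MIC per CLSI reference method; twofold serial dilutions in cation-adjusted Mueller-Hinton broth. […] Endpoint read by OD600 and confirmed visually.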

Staphylococcus aureus [6] = assay: Antibacterial activity against methicillin-resistant Staphylococcus aureus by broth dilution method; how it was run: as §2
Pseudomonas aeruginosa [7] = assay: Antibacterial activity against Pseudomonas aeruginosa PA1054 by broth dilution method; how it was run: as §2
Staphylococcus aureus [8] = assay: Antibacterial activity against methicillin-sensitive Staphylococcus aureus by broth dilution method
Pseudomonas aeruginosa [9] = assay: Antibacterial activity against Pseudomonas aeruginosa by broth dilution method; how it was run: as §2
Burkholderia cepacia = assay: Antibacterial activity against Burkholderia cepacia clinical isolates by broth dilution method
Pseudomonas aeruginosa [10] = assay: Antibacterial activity against Pseudomonas aeruginosa ATCC 27853 by broth dilution method; how it was run: as §2
Pseudomonas aeruginosa [11] = assay: Antibacterial activity against Pseudomonas aeruginosa PA1042 assessed as inhibition of biofilm formation by microtiter plate reader assay; how it was run: as §1
Pseudomonas aeruginosa [12] = assay: Antibacterial activity against Pseudomonas aeruginosa PA1054 assessed as inhibition of biofilm formation by microtiter plate reader assay; how it was run: as §1
Pseudomonas aeruginosa [13] = assay: Antibacterial activity against Pseudomonas aeruginosa PA1042 by broth dilution method; how it was run: as §2
Pseudomonas aeruginosa [14] = assay: Antibacterial activity against Pseudomonas aeruginosa ATCC 27853 assessed as inhibition of biofilm formation by microtiter plate reader assay
Pseudomonas aeruginosa [15] = assay: Antibacterial activity against Pseudomonas aeruginosa PA5063 by broth dilution method; how it was run: as §2

| Structure (SMILES) | MIC50 [1] [µg/mL] | MIC90 [1] [µg/mL] | MIC50 [2] [µg/mL] | MIC90 [2] [µg/mL] | MIC50 (Staphylococcus aureus [6]) [µg/mL] | MIC90 (Staphylococcus aureus [6]) [µg/mL] | MIC50 (Staphylococcus aureus [8]) [µg/mL] | MIC90 (Staphylococcus aureus [8]) [µg/mL] | MIC50 (Pseudomonas aeruginosa [9]) [µg/mL] | MIC90 (Pseudomonas aeruginosa [9]) [µg/mL] | further results |
| --- | --- | --- | --- | --- | --- | --- | --- | --- | --- | --- | --- |
| NCC[C@H](O)C(=O)N[C@@H]1C[C@H](N)[C@@H](O[C@H]2O[C@H](CN)[C@@H](O)[C@H](O)[C@H]2O)[C@H](O)[C@H]1O[C@H]1O[C@H](CO)[C@@H](O)[C@H](N)[C@H]1O [AMIKACIN] | 128 (≈ 219 µM) | > 128 | > 128 | > 128 | 8 (≈ 13.7 µM) | 16 (≈ 27.3 µM) | 1 (≈ 1.71 µM) | 4 (≈ 6.83 µM) | 16 (≈ 27.3 µM) | > 128 | BBC (Pseudomonas aeruginosa [3]): 64 µg/mL; BBC (Pseudomonas aeruginosa [4]): 16 µg/mL; MIC (Pseudomonas aeruginosa [5]): 64 µg/mL (≈ 109 µM); MIC (Pseudomonas aeruginosa [7]): 1 µg/mL (≈ 1.71 µM); MIC50 (Burkholderia cepacia): 128 µg/mL (≈ 219 µM); MIC90 (Burkholderia cepacia): > 128 µg/mL; MIC (Pseudomonas aeruginosa [10]): 2 µg/mL (≈ 3.42 µM); BBC (Pseudomonas aeruginosa [11]): 8 µg/mL; BBC (Pseudomonas aeruginosa [12]): 4 µg/mL; MIC (Pseudomonas aeruginosa [12]; Pseudomonas aeruginosa, PA1054): 1 µg/mL (≈ 1.71 µM); MIC (Pseudomonas aeruginosa [13]): 4 µg/mL (≈ 6.83 µM); BBC (Pseudomonas aeruginosa [14]): 8 µg/mL; MIC (Pseudomonas aeruginosa [15]): 2 µg/mL (≈ 3.42 µM) |
| O=C(O)c1cn(C2CC2)c2cc(N3CCNCC3)c(F)cc2c1=O [CIPROFLOXACIN] | 4 (≈ 12.1 µM) | 16 (≈ 48.3 µM) | 4 (≈ 12.1 µM) | 16 (≈ 48.3 µM) | 16 (≈ 48.3 µM) | > 32 | 0.125 (≈ 0.377 µM) | 0.5 (≈ 1.51 µM) | 1 (≈ 3.02 µM) | 8 (≈ 24.1 µM) |  |

Reference: ChEMBL document CHEMBL1212734, “In vitro pharmacodynamics of levofloxacin and other aerosolized antibiotics under multiple conditions relevant to chronic pulmonary infection in cystic fibrosis” (2010)
